Measurements as given in paper PMC6936494 (Proceedings of the National Academy of Sciences of the …, 2019).
“Also recorded” adds a separate entry of the source. Read-outs that look alike come from different tables or passages of the source.

Tests used:
full length LiaX = biological target: T1, full length LiaX (Enterococcus faecalis, UniProt Q834B6); test: LL-37 binding by microscale thermophoresis, amine reactive dye, full length LiaX; set-up: species or system Enterococcus faecalis S613
T1 sequence (Q834B6 1-533): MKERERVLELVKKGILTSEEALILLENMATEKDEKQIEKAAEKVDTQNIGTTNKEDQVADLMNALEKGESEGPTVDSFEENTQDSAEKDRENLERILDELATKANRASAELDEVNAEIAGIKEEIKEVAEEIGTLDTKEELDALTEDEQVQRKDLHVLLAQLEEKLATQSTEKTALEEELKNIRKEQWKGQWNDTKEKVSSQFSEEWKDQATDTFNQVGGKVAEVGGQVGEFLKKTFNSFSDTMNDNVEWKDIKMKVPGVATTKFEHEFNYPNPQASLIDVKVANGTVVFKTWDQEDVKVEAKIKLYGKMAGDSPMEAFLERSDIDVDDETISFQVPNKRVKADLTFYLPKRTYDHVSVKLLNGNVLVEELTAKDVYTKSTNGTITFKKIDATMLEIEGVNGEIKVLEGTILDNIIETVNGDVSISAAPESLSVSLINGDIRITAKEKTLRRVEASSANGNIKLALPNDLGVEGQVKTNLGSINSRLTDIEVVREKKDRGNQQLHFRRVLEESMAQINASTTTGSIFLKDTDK
Procedure, shortened: (§1)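 Recombinant LiaX (full length or N-terminal domain, His/SUMO-tagged) was expressed in E. coli BL-21 and nickel-column purified, then labeled with NT-647. Microscale thermophoresis ran at 25% LED power in 0.1 M phosphate buffer pH 7.4, 0.0027 M KCl, 0.137 M NaCl and 1 mM TCEP, with or without 5% DMSO. Fluorescence changes were recorded across increasing LL-37 variant concentrations to derive Kd.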

N-terminal LiaX = biological target: T2, N-terminal LiaX (Enterococcus faecalis, UniProt Q834B6); test: LL-37 binding by microscale thermophoresis, amine reactive dye, N-terminal LiaX; set-up: species or system Enterococcus faecalis S613
T2 sequence (Q834B6 1-277): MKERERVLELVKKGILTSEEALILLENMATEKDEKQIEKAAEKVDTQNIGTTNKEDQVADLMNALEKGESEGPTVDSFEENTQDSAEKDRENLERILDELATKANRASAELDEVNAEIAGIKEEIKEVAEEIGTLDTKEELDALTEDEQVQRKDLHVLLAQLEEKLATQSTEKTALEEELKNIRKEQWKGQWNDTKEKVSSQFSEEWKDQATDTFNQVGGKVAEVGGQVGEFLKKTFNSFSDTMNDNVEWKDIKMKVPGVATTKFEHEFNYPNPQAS
Procedure, shortened: as §1

[1] = biological target: T3, N-terminal domain of LiaX (Enterococcus faecalis, UniProt Q834B6); test: Microscale thermophoresis with His-tag specific dye, N-terminal domain of LiaX; type: binding, Enterococcus faecalis S613
T3 sequence (Q834B6 1-275): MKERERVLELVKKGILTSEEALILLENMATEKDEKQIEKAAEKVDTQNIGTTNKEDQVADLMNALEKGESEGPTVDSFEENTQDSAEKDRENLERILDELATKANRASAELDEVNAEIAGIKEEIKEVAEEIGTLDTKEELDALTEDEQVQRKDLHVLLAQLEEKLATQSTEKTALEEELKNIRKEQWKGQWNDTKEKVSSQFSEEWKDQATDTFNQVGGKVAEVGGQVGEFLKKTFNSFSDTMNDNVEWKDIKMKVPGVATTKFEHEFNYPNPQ

OG1RF and S613 = conditions: including against E. faecalis; ref [23], [24]; cited from earlier work
[2] = biological target: N-terminal domain of LiaX (Enterococcus faecalis); test: MST
[3] = biological target: N-terminal domain of LiaX (Enterococcus faecalis); test: MST; remark: listed apart in the source
E. faecalis [4] = test: Growth kinetics with LiaX; type: cell-based, Enterococcus faecalis; conditions: functional concentrations; 100 nM in BHI, OD600, 24 h
E. faecalis [5] = test: C. elegans infection assay with exogenous N-terminal LiaX; type: in vivo, Enterococcus faecalis; host Caenorhabditis elegans
Procedure, shortened: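 Recombinant N-terminal LiaX domain (His/SUMO-tagged) was expressed in E. coli BL-21 and nickel-column purified. Synchronized young adult worms (60–90) were infected with E. faecalis on BHI agar plus gentamicin (10 µg/mL). They were then moved to a liquid killing format (20% BHI broth, 80% M9W buffer) containing N-terminal LiaX at 0.1 to 500 nM, held at 25 °C, and deaths scored daily. Results come from 3 independent experiments, with Kaplan–Meier log-rank or 1-way ANOVA analysis.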

liaFSR and liaXYZ = test: qRT-PCR for liaFSR and liaXYZ expression; type: cell-based, Enterococcus faecalis; conditions: OG1RF
E. faecalis strains = test: LL-37 killing assay; type: cell-based, Enterococcus faecalis; conditions: OG1RFΔliaR; 50 µg/ml LL-37, 2 h
[6] = test system: Staphylococcus aureus ATCC29213; test: DAP MIC by broth microdilution with exogenous LiaX or N-terminal LiaX, S. aureus; type: cell-based; conditions: 50 nM exogenous protein
[7] = test system: DAP-S E. faecalis strains; type: cell-based, Enterococcus faecalis

CC[C@H](C)[C@H](NC(=O)[C@H](CCCCN)NC(=O)[C@H](CCC(=O)O)NC(=O)[C@H](CCCCN)NC(=O)[C@H](CO)NC(=O)[C@H](CCCCN)NC(=O)[C@H](CCCNC(=N)N)NC(=O)[C@H](Cc1ccccc1)NC(=O)[C@H](Cc1ccccc1)NC(=O)[C@H](CC(=O)O)NC(=O)CNC(=O)[C@H](CC(C)C)NC(=O)[C@@H](N)CC(C)C)C(=O)NCC(=O)N[C@@H](CCCCN)C(=O)N[C@@H](CCC(=O)O)C(=O)N[C@@H](Cc1ccccc1)C(=O)N[C@@H](CCCCN)C(=O)N[C@@H](CCCNC(=N)N)C(=O)N[C@H](C(=O)N[C@H](C(=O)N[C@@H](CCC(N)=O)C(=O)N[C@@H](CCCNC(=N)N)C(=O)N[C@H](C(=O)N[C@@H](CCCCN)C(=O)N[C@@H](CC(=O)O)C(=O)N[C@@H](Cc1ccccc1)C(=O)N[C@@H](CC(C)C)C(=O)N[C@@H](CCCNC(=N)N)C(=O)N[C@@H](CC(N)=O)C(=O)N[C@@H](CC(C)C)C(=O)N[C@H](C(=O)N1CCC[C@H]1C(=O)N[C@@H](CCCNC(=N)N)C(=O)N[C@H](C(=O)N[C@@H](CCC(=O)O)C(=O)N[C@@H](CO)C(=O)O)[C@@H](C)O)C(C)C)[C@@H](C)CC)C(C)C)[C@@H](C)CC [LL-37]
Kd (full length LiaX): 8.26 ± 0.28 µM | Kd (N-terminal LiaX): 10.6 ± 0.43 µM | Kd [1]: 5.27 ± 1.14 µM

SSLLEKGLDGAKKAVGGLGKLGKDAVEDLESVGKGAVHDVKDVLDSVL [DCD-1L]
binding affinity to N-terminal domain of LiaX ([1]; His-tag specific dye, DCD-1L tested up to 1,000 µM): no detectable binding affinity | antimicrobial activity (OG1RF and S613): broad-spectrum antimicrobial activity, including against E. faecalis

human cathelicidin LL-37 (peptide)
Kd [2]: 10.6 µM | Kd [3]: 5.27 µM

B1: N-terminal LiaX: purified N-terminal LiaX (residues 1-277; His-tagged variant residues 1-275) (protein)
chain: MKERERVLELVKKGILTSEEALILLENMATEKDEKQIEKAAEKVDTQNIGTTNKEDQVADLMNALEKGESEGPTVDSFEENTQDSAEKDRENLERILDELATKANRASAELDEVNAEIAGIKEEIKEVAEEIGTLDTKEELDALTEDEQVQRKDLHVLLAQLEEKLATQSTEKTALEEELKNIRKEQWKGQWNDTKEKVSSQFSEEWKDQATDTFNQVGGKVAEVGGQVGEFLKKTFNSFSDTMNDNVEWKDIKMKVPGVATTKFEHEFNYPNPQ
modifications: labeled with a RED-tris-NTA his-tag specific dye (NanoTemper); left off: His6, C-terminal, kept
effect on growth of E. faecalis (E. faecalis [4]): no impact on the growth | virulence in C. elegans (E. faecalis [5]; OG1RF and S613, 100 nM purified N-terminal LiaX (Fig. 6), listed as N terminus of LiaX): more virulent; also recorded: increased virulence | virulence in C. elegans, dose dependence (E. faecalis [5]; OG1RF or S613, 5-100 nM N-terminus LiaX): dose-dependent manner | virulence in C. elegans (E. faecalis [5]; OG1RFΔliaR and TMΔliaR, exogenous N terminus of LiaX): did not, however, alter the virulence | transcription of liaFSR and liaXYZ (liaFSR and liaXYZ; 50 nM protein without DAP, vs untreated): no effect on the levels of transcription | LiaFSR activation relative to DAP alone or DAP with full-length LiaX (liaFSR and liaXYZ; N terminus of LiaX plus DAP): significantly higher and more pronounced | transcription of liaFSR and liaXYZ (liaFSR and liaXYZ; protein plus subinhibitory DAP, listed as N terminus of LiaX): maximal activation of the LiaFSR cell envelope stress response; also recorded: highly up-regulated | protection from LL-37 killing (E. faecalis strains): did not protect OG1RFΔliaR from LL-37–mediated killing | change in DAP MIC [6]: did not change under any condition | increase in DAP MIC ([7]; OG1RF, 50 nM exogenous protein): over 8 fold | protection against DAP ([7]; OG1RF, 1 to 100 nM N-terminal LiaX, up to 200 nM full-length LiaX): high level of protection to OG1RF in a concentration-dependent manner | protection against DAP ([7]; OG1RFΔliaR, 50 nM exogenous protein): did not protect OG1RFΔliaR against DAP | increase in DAP MIC ([7]; S613, 50 nM exogenous protein): over 8 fold
